Laboratory results from ChEMBL document CHEMBL5029161, “Synthetic Neutralizing Peptides Inhibit the Host Cell Binding of Spike Protein and Block Infection of SARS-CoV-2” (J Med Chem, 2021).
The source made the active and inactive calls. No cut-off for these calls is given here.

How the values were obtained:
293T/ACE2 [1] = assay: Inhibition of Spike protein subunit S in SARS-CoV-2 pseudovirus assessed as inhibition of infection in human 293T/ACE2 cells by measuring decrease in luciferase activity at 0.000001 to 100 uM pretreated for 1 hr; type: cell-based; conditions: Severe acute respiratory syndrome coronavirus 2, dose lower 1e-06 µM, dose upper 100.0 µM
In short: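 The pseudovirus was HIV-1-based, bought ready-made, and carried S protein with luciferase and GFP reporters. It was pre-mixed with serially diluted peptides (1 pM–100 μM) for 1 h at 37 °C, then added to 293T-ACE2⁺ cells for 1 h. Medium was then replaced, followed by 47 h further culture. Infection rate was derived from luciferase activity.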

293T/ACE2 [2] = assay: Cytotoxicity against human 293T/ACE2 cells assessed as cell viability at 0.001 to 100 uM measured after 48 hrs using CCK-8 assay; type: functional, cell-based; conditions: dose 0.001-100 µM
In short: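 293T-ACE2⁺ cells were grown in high-glucose DMEM with 10% FBS and 500 μg/mL hygromycin. They were exposed to peptides at 1 nM–100 μM (tenfold steps) for 48 h, with medium alone as control. After a PBS wash, CCK-8 was added and incubated at 37 °C. OD was read at 450/630 nm and normalised to control, n = 3.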

293T/ACE2 [3] = assay: Inhibition of recombinant SARS-Cov-2 Spike protein subunit S1 binding to human 293T/ACE2 cells preincubated for 1 hr by Western blot analysis; type: cell-based; conditions: Severe acute respiratory syndrome coronavirus 2
In short: (§1)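 Recombinant S1 protein was preincubated with peptides for 1 h at 37 °C, then added to A549 or 293T-ACE2⁺ cells for 1 h. Cells were washed, lysed in RIPA with PMSF and phosphatase inhibitor, and equal protein was run on SDS-PAGE. Blots on PVDF were probed with anti-S1 rabbit pAb, with ACTB as loading reference, and detected by chemiluminescence.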

[4] = Binding affinity to the recombinant SARS-Cov-2 Spike protein subunit S1 by QCM-D measurement; set-up: species or system Severe acute respiratory syndrome coronavirus 2
In short: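 Peptides were thiolated and coated onto 5 MHz gold QCM-D sensors for 30 min at room temperature. Recombinant S1 protein then flowed over as mobile phase at 300 μL/min, 37 °C, in PBS. Kd came from nonlinear regression of saturated binding mass (Δm) against […] (nM).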

A549 [5] = assay: Inhibition of recombinant SARS-Cov-2 Spike protein subunit S1 binding to human A549 cells preincubated for 1 hr by Western blot analysis; type: cell-based; conditions: Severe acute respiratory syndrome coronavirus 2; in short: as §1
293T/ACE2 [6] = assay: Inhibition of Spike protein subunit S in SARS-CoV-2 pseudovirus assessed as inhibition of infection in human 293T/ACE2 cells by measuring decrease in fluorescence intensity at 0.000001 to 100 uM pretreated for 1 hr; type: cell-based; conditions: Severe acute respiratory syndrome coronavirus 2, dose lower 1e-06 µM, dose upper 100.0 µM
In short: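 A bought-in HIV-1-based S-pseudotyped reporter virus expressing GFP was preincubated with serially diluted peptides for 1 h at 37 °C. It was then applied to 293T-ACE2⁺ cells for 1 h and replaced with fresh medium, followed by 47 h more culture. Cellular GFP fluorescence intensity was observed.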

A549 [7] = assay: Cytotoxicity against human A549 cells assessed as cell viability at 0.001 to 100 uM measured after 48 hrs using CCK-8 assay; type: cell-based; conditions: a549, 48 h, dose 0.001-100 µM
In short: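 A549 cells were grown in McCoy-5A with 10% FBS. They were exposed to peptides at 1 nM–100 μM (tenfold steps) for 48 h, with medium alone as control. After a PBS wash, CCK-8 was added and incubated at 37 °C. OD was read at 450/630 nm and normalised to control, n = 3.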

Substance | inhibition (293T/ACE2 [1]) | Activity (293T/ACE2 [2]) | inhibition (293T/ACE2 [3]) | Kd [4] [nM] | inhibition (A549 [5]) | inhibition (293T/ACE2 [6]) | Activity (A549 [7])
H-GDGVYYPRDVFDSSVLDSTQR-OH | Active | Not toxic | Active | 5.6 | Active | Active | Non-Toxic
H-GDLFDDSNLDPFRDRISTRR-OH | Active | Not toxic | Active | 37.5 | Active | Active | Non-Toxic
H-GDRIARTTRAVDRPQTLRR-OH | Active | Not toxic | Active | 76.9 | Active | Active | Non-Toxic
